Screening results as filed in PubChem BioAssay.
In the library only some 2.3% were active in any assay of this set; here they are far more common.
EWS-Fli inh: blocks EWS/Fli oncoprotein-driven transcription; A673 NR0B1-luciferase reporter, viability-normalised; inhibition, % at 12.6 µM; 0.67% of 350,000 active; AID 651661;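 active = mean inhibition of at least 50% after viability correction, with every replicate also passing that limit; inconclusive = mean reaches 50% but only one of two replicates passes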;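 also: firefly luciferase signal divided by Alamar Blue viability fluorescence both relative to DMSO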
PAX8 reporter: PAX8 transcriptional activity inhibition; RMG-I TPO-luciferase reporter, SteadyGlo, 24 h; AID 652154; inhibition, % at 12.6 µM; 1.2% of 360,000 active;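 active = mean replicate inhibition at least 60% with every replicate also reaching 60%; inconclusive = only one of the two criteria is met; inactive = mean below 60% and not all replicates reaching 60%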;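 also: luciferase light reporting Pax8 driven TPO promoter activity; plate controls were median of neutral control wells for no effect and mitoxantrone controls for full effect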
FN deposit inh: fibronectin deposition inhibition. AH1F fibroblasts, Alexa488-fibronectin deposition fluorescence, overnight. inhibition, % at 12.6 µM. 0.086% of 350,000 active;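 active = mean inhibition across replicates of 30% or more, regardless of how many single replicates reach that level; inconclusive = mean under 30% yet at least half of replicates reach 30%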;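 also: positive control wells lacked labelled fibronectin entirely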
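Assay system: AH1F fibroblasts assembling fluorescent fibronectin matrix; Amount: 10000 AH1F cells per well; Buffer or medium: DMEM, 2% serum; Probe or stimulus: Alexa488-fibronectin, 24 nM final in well; Doses: single compound dose, delivered by pin transfer; Incubation: 1 h adhesion, overnight exposure; Measured by: fluorescence 485/525 nm; Read-out: fibronectin deposition inhibition.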
PGC1a acetyl inh: lowers PGC1a acetylation signal in U2OS cells | inhibition, % at 15.6 µM | 0.17% of 350,000 active | AlphaScreen anti-acetyl-lysine; with virally co-expressed GCN5 acetyltransferase | AID 651687;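 active = every replicate shows inhibition of at least 40%; inconclusive = mean inhibition at least 40% but some replicate below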;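 also: 0% = neutral control wells and 100% = positive control wells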
Env fusion inh: inhibitors of HIV Env-mediated cell fusion. 1.1% of 360,000 active. HeLa-JRFL Env/CEM21 cell fusion, luciferase. inhibition, % at 12.3 µM;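 active = mean replicate inhibition score of at least 50 and every replicate individually at or above 50; inconclusive = only one of the two criteria met; inactive = mean below 50 and not all replicates reaching 50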;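 also: 0% = plate neutral controls and 100% = maraviroc near 300 nM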
F508del corr: CFTR F508del correction in bronchial cells; CFBE cells, YFP halide quenching; stimulated with forskolin plus potentiator P3; % fluorescence drop versus neutral controls; activity (quench increase), % at 7.58 µM; 0.36% of 350,000 active; AID 720511;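 active = mean added fluorescence quench of at least 8% versus neutral control, with both replicates also reaching 8%; inconclusive = only one of the mean or replicate conditions met; inactive = mean below 8% and not both replicates reaching 8%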;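 also: cells transiently co-express mutant CFTR-F508del with the halide-sensitive YFP; corrector assay measuring rescue of mutant channel to the surface after 24 h compound exposure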
Starred values were filed as active, the others as inactive; ? = inconclusive; nt = no result shown; ! = not active in a repeat; [ ] = dose if it differs, or a comment.

SMILES	EWS-Fli inh	PAX8 reporter	FN deposit inh	PGC1a acetyl inh	Env fusion inh	F508del corr
Cc1c(NC(=O)c2cc3c(s2)-c2ccccc2OC3)cccc1[N+](=O)[O-]	nt	3.1	13.5	nt	86.7*	nt
O=C(O)c1cccc(COc2ccc3c(c2)CCC3)c1	88.2*	108.2*	0.0	18.2	84.6*	-1.0
CCOc1ccc(C(=O)N/N=C/c2ccc(-c3ccc(S(=O)(=O)Nc4ncccn4)cc3)o2)cc1	nt	nt	-15.2	nt	8.4	nt
Cc1cccc(N(C)S(=O)(=O)c2ccc(-c3cc(C)no3)s2)c1	53.6*	38.3	-12.2	-17.6	-383.5	11.9*
CCCCN(C=O)c1c(CC)nc2ccc(C(=O)Nc3cc(-c4ccccc4)ccc3OC)cn12	14.3	74.6*	10.2	-2.5	17.7	0.7
O=C(N[C@@H]1CC[C@@H](CCNC(=O)C2CCC2)O[C@H]1CO)c1ccccn1	2.8	9.1	nt	-6.9	13.8[16.7 µM]	1.5
COc1ccc(OCCN(C)Cc2c(O)ccc3ccccc23)cc1	8.2	62.0*	16.2	-13.4	17.5	0.0
COc1cccc(S(=O)(=O)N2C[C@@H]3N[C@H](C2)C3c2ccc(-c3ccccc3F)cc2)c1 (stereo partly drawn)	9.2	12.0	1.0	-17.4	nt	10.0*!
CCOC(=O)Nc1ccc2c(c1)N(C(=O)CCN(CC)CC)c1ccccc1S2=O (stereo not drawn)	6.0	108.6*	-0.8	-12.7	-9.1	5.9
C/C(=N\NC(=O)CN1CCCCC1)c1cccc([N+](=O)[O-])c1	-59.7	-6.9	-1.1	nt	-8.4	-2.4
COc1ccc(S(=O)(=O)NCc2ccccn2)cc1OC	-4.5	-85.4	14.1	4.0	14.0	-1.2
O=C(NCC1CCCCC1)[C@@H]1[C@@H](CO)[C@@H]2Cn3c(cccc3=O)[C@H]1N2C(=O)c1cccnc1	-4.5	nt	nt	nt	9.0[16.7 µM]	nt
O=C(Nc1nc(-c2cccs2)cs1)c1ccc(S(=O)(=O)N2CCCC2)cc1	nt	nt	-13.7	-2.8	?	nt
C/C=C/c1cnc2c(c1)C(=O)N([C@@H](C)CO)C[C@H](C)[C@@H](CN(C)C(=O)NC1CCCCC1)O2	-6.8	5.1	-4.5	-5.5	-16.8[16.7 µM]	1.0
CCCCCc1c(-c2ccc(OC)cc2)ncn1CCc1ccccc1OC	42.3	56.0	-6.8	nt	61.7*	2.1
COCC(=O)N(C)C[C@H]1Oc2ncc(C#C[C@H](C)O)cc2C(=O)N([C@@H](C)CO)C[C@@H]1C	-4.8	nt	1.5	-1.0	-11.5[16.7 µM]	-1.4
COc1ccc(NC(=O)N2CCCCN3[C@H](CO)[C@@H](c4ccc(C#Cc5ccccc5)cc4)[C@H]3C2)cc1	4.6	15.7	nt	-19.2	nt	-0.4
COC(=O)C[C@@H]1CC[C@H]2[C@@H](COc3ccc(NC(=O)Nc4cccc(Cl)c4)cc3C(=O)N2C)O1	45.3	39.3	-3.7	-0.3	-7.8[16.7 µM]	-2.4
CCCCCCCCn1c2c(c(=N)c3ccccc31)CCC2	42.2	80.0*	-6.7	23.2	55.5*	4.3
C[C@H](CO)N1C[C@H](C)[C@H](CN(C)C(=O)CN2CCOCC2)Oc2ncc(-c3cncnc3)cc2C1=O	-3.6	-24.1	-12.1	9.5	nt	0.8
C[C@@]12C(=O)N(CCc3c[nH]c4ccccc34)CC(=O)N1[C@H]1c3ccccc3OC[C@@H]1[C@@H]2c1ccccc1	20.7	-2.2	-0.3	nt	82.3*	2.4
COc1ccc(S(=O)(=O)Nc2ccccc2C)cc1C(=O)N1CCOCC1	3.1	3.3	-2.6	102.4*	3.0	0.2
C[C@@H]1CCCCO[C@H](CN(C)Cc2ccc(Cl)c(Cl)c2)[C@@H](C)CN([C@@H](C)CO)C(=O)c2cc(NS(=O)(=O)c3ccc(Cl)cc3)ccc2O1	0.8	79.9*	-8.8	-8.5	nt	11.5*
CC=Cc1ccc2n(c1=O)C[C@@H]1[C@@H](CO)[C@H](C(=O)NCCc3cn(C)cn3)N(C(=O)C3CCC3)[C@H]21 (mixture of isomers)	1.7	nt	nt	nt	14.7[16.7 µM]	nt
